Reference: ChEMBL document CHEMBL4680142, “Thiazolidine-2,4-dione-based irreversible allosteric IKK-β kinase inhibitors: Optimization into in vivo active anti-inflammatory agents” (Eur J Med Chem, 2020)
Calls of active or inactive are those of the source. The rule behind the calls is not given here.

How the values were obtained:
RAW264.7 [1] = test: Antiinflammatory activity against mouse RAW264.7 cells assessed as reduction in LPS-induced TNF-alpha level at 0.1 to 1 uM incubated for 1 hr followed by LPS stimulation and measured after 24 hrs by ELISA; type: functional, cell-based; conditions: dose 0.1-1 µM, time 25.0 hrs
In short: (§1)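 RAW 264.7 cells (DMEM, 10% FBS, 37 °C, 5% CO2) plated at 2×10^5 cells/mL and left overnight. Compounds (0.1, 1, 10 µM) or NS-398 given for 1 h, then LPS 10 ng/mL for 24 h. Culture medium assayed by ELISA: competitive colorimetric for PGE2/TNF-α, mouse DuoSet for TNF-α/IL-6. IC50 is the concentration lowering the mediator to 50%.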

Mus musculus = test: Antiinflammatory activity against LPS-induced sepsis C57BL/6 mouse model assessed as organism survival rate at 5 to 50 mg/kg, po administered 1 hr before LPS stimulation and measured after 36 hrs relative to control; type: functional; conditions: dose 5-50 mg/kg, time 37 hrs
In short: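 Male C57BL/6 mice (6 or 10 weeks), water only for 24 h beforehand. Compound given orally at 5 or 50 mg/kg 1 h before intraperitoneal injection of LPS (Salmonella enterica serotype enteritidis, 25 mg/kg in PBS); controls received PBS. Survival monitored for 36 h.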

RAW264.7 [2] = test: Antiinflammatory activity against mouse RAW264.7 cells assessed as reduction in LPS-induced PGE2 production at 0.1 uM incubated for 1 hr followed by LPS stimulation and measured after 24 hrs by ELISA; type: functional, cell-based; conditions: time 25.0 hrs; in short: as §1
RAW264.7 [3] = test: Antiinflammatory activity against mouse RAW264.7 cells assessed as reduction in LPS-induced PGE2 production at 0.1 to 1 uM incubated for 1 hr followed by LPS stimulation and measured after 24 hrs by ELISA; type: functional, cell-based; conditions: dose 0.1-1 µM, time 25.0 hrs; in short: as §1

Row | SMILES | inhibition (RAW264.7 [1]) | Survival (Mus musculus) [%] | Activity (RAW264.7 [2]) | Activity (RAW264.7 [3])
1 | CN1CCN(CCCOc2ccc(N3C(=O)S/C(=C\c4ccc(Oc5ccc(C#N)cc5)cc4)C3=O)cc2)CC1 | inactive | 80 | Active | 
2 | CN1CCN(CCCCCOc2cccc(N3C(=O)S/C(=C\c4ccc(Oc5ccc([N+](=O)[O-])cc5)cc4)C3=O)c2)CC1 |  |  |  | inactive
